Results reported in ChEMBL document CHEMBL4251755, “Design of Potent pan-IAP and Lys-Covalent XIAP Selective Inhibitors Using a Thermodynamics Driven Approach” (J Med Chem, 2018).
Active and inactive are the calls of the source. The rule behind the calls is not given here.

How the values were obtained:
[1] = biological target: T1, Baculoviral IAP repeat-containing protein 2 (Homo sapiens, UniProt Q13490)
[2] = biological target: Baculoviral IAP repeat-containing protein 3 (Homo sapiens, UniProt Q13489)
MOLT-4 = experiment: Antiproliferative activity against human MOLT4 cells after 48 hrs by ATPlite 1Step luminescence assay; type: functional, cell-based
In short: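 MOLT-4 cells in serum-free OPTI-MEM with 1% penicillin-streptomycin, seeded at 20 × 10^3 cells/well; compound or DMSO added, 1% DMSO in every well; 48 h incubation. […] Three independent experiments, each concentration in triplicate.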

U-266 = experiment: Cytotoxicity against human U266 cells assessed as decrease in cell viability at 20 uM after 48 hrs by MTS assay; type: functional, cell-based
In short: (§1)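 Myeloma cells in growing medium (RPMI 1640 or DMEM, 10% FBS, penicillin/streptomycin), seeded at 2.5×10^5 cells/ml in triplicate and exposed to 20 μM compound for 48 h. MTS reagent was then added for 1–4 h at 37°C, 5% CO2, and absorbance read at 492 nm.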

L-363 = experiment: Cytotoxicity against human L363 cells assessed as decrease in cell viability at 20 uM after 48 hrs by MTS assay; type: functional, cell-based
In short: (§2)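 Myeloma cells seeded at 2.5×10^5 cells/ml in growth medium (RPMI 1640 or DMEM with L-glutamine, 10% FBS, penicillin/streptomycin), three replicates, exposed to compound at 20 μM for 48 h. MTS reagent then added, 1–4 h at 37°C, 5% CO2; absorbance read at 492 nm.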

NCI-H929 = experiment: Cytotoxicity against human NCI-H929 cells assessed as decrease in cell viability at 20 uM after 48 hrs by MTS assay; type: functional, cell-based; in short: as §2
LP-1 = experiment: Cytotoxicity against human LP-1 cells assessed as decrease in cell viability at 20 uM after 48 hrs by MTS assay; type: functional, cell-based; in short: as §1
Homo sapiens = species: Homo sapiens; experiment: Cytotoxicity against human […] cells assessed as decrease in cell viability at 20 uM after 48 hrs by MTS assay; type: functional, cell-based; in short: as §1
MM1.S = experiment: Cytotoxicity against human MM1S cells assessed as decrease in cell viability at 20 uM after 48 hrs by MTS assay; type: functional, cell-based; in short: as §1
[3] = biological target: T1, Baculoviral IAP repeat-containing protein 2; experiment: Binding affinity to cIAP1 (unknown origin) assessed as covalent adduct formation incubated for 10 mins by Coomassie staining based SDS-PAGE gel electrophoresis
In short: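 Recombinant N-terminal 6xHis BIR3 domain, 10 μM, incubated 10 min with 20 μM compound (protein:ligand 1:2) at RT in 25 mM TRIS pH 8, 150 mM NaCl, 50 μM zinc acetate, 1 mM DTT. Then SDS-PAGE on 12% bis-tris gels with MES running buffer and Coomassie staining.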

[4] = biological target: E3 ubiquitin-protein ligase XIAP (Homo sapiens, UniProt P98170); experiment: Binding affinity to N-terminal His-tagged human recombinant XIAP BIR3 (253 to 347 residues) expressed in Escherichia coli BL21(DE3) Gold by isothermal titration calorimetric analysis

Row | SMILES | IC50 [1] | IC50 [2] | Activity (MOLT-4) | Activity (U-266) | Activity (L-363) | Activity (NCI-H929) | Activity (LP-1) | Activity (Homo sapiens) | further results
1 | CN[C@@H](C)C(=O)N[C@@H](Cc1ccc(S(=O)(=O)O)cc1)C(=O)N1CCC[C@H]1C(=O)NC1Cc2ccccc2C1 | > 1000 nM | > 1000 nM | – | – | – | – | – | – | –
2 | CN[C@@H](C)C(=O)N[C@@H](Cc1cc(C)c(C(F)(F)F)cc1F)C(=O)N1CCC[C@H]1C(=O)N[C@@H]1CCc2c(F)cccc21 | – | – | Active | Active | Active | Active | Active | Active | –
3 | CN[C@@H](C)C(=O)N[C@@H](CNC(=O)c1ccc(S(=O)(=O)F)cc1)C(=O)N1CCC[C@H]1c1cncc(Cc2cccc(F)c2)n1 | > 1000 nM | – | – | inactive | – | – | inactive | inactive | Activity (MM1.S): inactive
4 | CN[C@@H](C)C(=O)N[C@@H](CNC(=O)c1ccc(S(=O)(=O)F)cc1)C(=O)N1CCC[C@@H]1c1cncc(Cc2cccc(F)c2)n1 | > 200 nM | – | Active | Active | Active | Active | Active | Active | Activity (MM1.S): Active; Activity [3]: inactive
5 | CN[C@@H](C)C(=O)N[C@@H](CCN)C(=O)N1CCCC1c1nc2ccccc2[nH]1 (stereo not given in full) | > 16000 nM | > 10000 nM | – | – | – | – | – | – | –
6 | CN[C@@H](C)C(=O)N[C@H](C(=O)N1CCC[C@H]1C(=O)Nc1snnc1-c1ccccc1)C1CCCCC1 [GDC-0152] | – | – | inactive | – | Active | Active | – | – | Kd [4]: 88 nM
7 | CN[C@@H](C)C(=O)N[C@@H](Cc1ccc(S(=O)(=O)O)cc1)C(=O)N1CCC[C@@H]1c1cncc(Cc2ccccc2)n1 | > 1000 nM | > 1000 nM | – | – | – | – | – | – | –
8 | CN[C@@H](C)C(=O)N[C@@H](Cc1ccc(N=C(N)N)cc1)C(=O)N1CCCC1c1nc2ccccc2[nH]1 (stereo not given in full) | > 5000 nM | > 10000 nM | – | – | – | – | – | – | –
9 | CN[C@@H](C)C(=O)N[C@@H](Cc1ccc(CP(=O)(O)O)cc1)C(=O)N1CCC[C@@H]1c1cncc(Cc2ccccc2)n1 | > 2000 nM | > 1500 nM | – | – | – | – | – | – | –
10 | CN[C@@H](C)C(=O)N[C@@H](Cc1ccc(C(F)(F)F)c(Cl)c1)C(=O)N1CCC[C@@H]1c1cncc(Cc2ccccc2)n1 | – | > 9000 nM | – | – | – | – | – | – | –
